E-sel inducer: E-selectin induction in HUVECs, primary screen, imaging, HUVEC, immunofluorescence imaging, single point. actives 0.37% (n = 260,000). AID 686992, 2013. activation, % at 7.58 µM. P16581. normalized: neutral wells 0, TNF-alpha wells 100;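 active = mean E-selectin-positive cell signal at least 10% of the positive control, reached in at least 60% of replicates, without over 20% cell loss; inconclusive = no rule given, readout overlaps actives, possibly toxicity-flagged; inactive = the rest, including those meeting only one limit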
Target sequence (P16581 whole entry, looked up): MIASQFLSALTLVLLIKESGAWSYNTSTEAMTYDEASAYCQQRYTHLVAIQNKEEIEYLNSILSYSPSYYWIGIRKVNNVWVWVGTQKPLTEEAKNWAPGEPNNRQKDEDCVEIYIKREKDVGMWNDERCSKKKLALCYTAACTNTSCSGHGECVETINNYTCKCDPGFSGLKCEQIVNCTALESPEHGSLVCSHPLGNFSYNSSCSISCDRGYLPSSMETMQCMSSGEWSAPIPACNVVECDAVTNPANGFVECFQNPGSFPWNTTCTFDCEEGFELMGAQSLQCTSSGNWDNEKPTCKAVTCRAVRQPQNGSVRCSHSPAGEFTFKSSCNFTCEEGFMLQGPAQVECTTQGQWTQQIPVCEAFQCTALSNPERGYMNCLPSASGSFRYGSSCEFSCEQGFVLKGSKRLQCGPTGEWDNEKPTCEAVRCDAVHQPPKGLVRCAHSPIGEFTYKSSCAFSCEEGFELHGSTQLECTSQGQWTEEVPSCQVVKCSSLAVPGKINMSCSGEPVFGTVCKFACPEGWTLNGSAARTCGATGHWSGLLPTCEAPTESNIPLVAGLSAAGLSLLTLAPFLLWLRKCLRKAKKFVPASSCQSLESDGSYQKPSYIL
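Test system: HUVEC; input: 3,000 HUVEC/well; measured by: immunofluorescence imaging; read-out: % PE-positive cells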
Xi reactivation: activators of inactive X chromosome reactivation, primary screen, imaging, XiGFP fibroblasts, GFP high-content imaging, set 2 | actives 0.055% (n = 360,000) | AID 743238, 2013 | XiGFP mouse fibroblasts, % GFP-positive cells imaging, 3 d; cells co-treated with 5-aza-dC sensitizer; scaled so ellipticine positive control = 100% | activation, % at 7.58 µM;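 active = mean normalized replicate activation at least 10% and every replicate at or above 10%; inconclusive = only one of the two criteria met; inactive = mean below 10% and not all replicates reach 10%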
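Assay system: SV40-immortalized XiGFP fibroblast cells, line 68-5-11; buffer or medium: DMEM plus 5-aza-dC sensitizer; compound: one concentration, pinned; timing: compounds 3 days, fix/stain 15 min at room temperature; benchmarks: positive control ellipticine, 6 µM final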
Numbers stand for hits. Only a selection was taken, and hits are over-represented in it overall.

CCCCn1c(N)c(N(CC(C)C)C(=O)c2cccc(S(=O)(=O)N3CCCCC3)c2)c(=O)[nH]c1=O was read as Xi reactivation inactive.
`CC(C)CC#Cc1cnc2c(c1)C(=O)N([C@H](C)CO)C[C@@H](C)[C@@H](CN(C)S(=O)(=O)c1cn(C)cn1)O2` gave E-sel inducer inactive and Xi reactivation inactive.
For COc1ccc(N2C(=O)[C@@H]3[C@H](C2=O)[C@H](C(C)=O)N2c4ccccc4C=C[C@@H]32)cc1 the results were Xi reactivation inactive.
Screening COc1cccc(CNC(=O)C[C@@H]2C=C[C@H](NC(=O)C3CC3)[C@H](CO)O2)c1 returned E-sel inducer inactive and Xi reactivation inactive.
`O=C(N/N=C/c1ccc(Br)s1)c1ccc([N+](=O)[O-])cc1` gave E-sel inducer inactive and Xi reactivation 97.
`Cc1oc(-c2cccs2)nc1CS(=O)CC(=O)NCCCN1CC(C)CC(C)C1` (stereo not drawn) gave Xi reactivation inactive.
For CC(C)NC(=O)Nc1ccc2c(c1)C(=O)N([C@@H](C)CO)C[C@@H](C)[C@H](CN(C)Cc1ccc(C(F)(F)F)cc1)O2 the results were E-sel inducer 38.3 and Xi reactivation inactive.
C[C@H](CO)N1C[C@H](C)[C@H](CN(C)C(=O)Nc2ccc(F)cc2)OCCCC[C@H](C)Oc2ccc(NS(=O)(=O)c3cn(C)cn3)cc2C1=O was read as E-sel inducer inactive and Xi reactivation inactive.
Screening COCC(=O)Nc1ccc2c(c1)OC[C@@H](C)N(Cc1cncnc1)C[C@H](C)[C@H](OC)CN(C)C2=O returned Xi reactivation inactive.
Nc1nnc(SCc2nnc(-c3ccccc3)o2)s1 was read as E-sel inducer 523 and Xi reactivation inactive.
For C[C@H](CO)N1C[C@H](C)[C@@H](CN(C)Cc2ccncc2)Oc2ccc(NC(=O)CCN3CCOCC3)cc2C1=O the results were E-sel inducer inactive and Xi reactivation inactive.
C[C@@H]1CN([C@@H](C)CO)C(=O)Cc2cc(NS(=O)(=O)c3ccccc3)ccc2O[C@H]1CN(C)Cc1ccc(Oc2ccccc2)cc1 was read as E-sel inducer inactive and Xi reactivation inactive.
CC(C)NC(=O)N(C)C[C@H]1Oc2c(NC(=O)c3nc4ccccc4s3)cccc2C(=O)N([C@H](C)CO)C[C@@H]1C was read as E-sel inducer inactive and Xi reactivation inactive.
For C[C@@H]1CN([C@H](C)CO)C(=O)c2cc(NS(C)(=O)=O)ccc2O[C@H]1CN(C)C(=O)Nc1ccc2c(c1)OCO2 the results were E-sel inducer 197 and Xi reactivation inactive.
COc1ccc(NC(=O)N(C)C[C@H]2Oc3ccc(NC(=O)Cc4cn(C)c5ccccc45)cc3C(=O)N([C@H](C)CO)C[C@@H]2C)cc1 was read as E-sel inducer 32 and Xi reactivation inactive.
For CCN(CC)S(=O)(=O)c1ccc(N2CCOCC2)c(NC(=O)CSCc2c(C)noc2C)c1 the results were Xi reactivation inactive.
For CCNC(=O)C[C@@H]1CC[C@@H]2[C@H](COC[C@H](O)CN2C(=O)Nc2ccc(C(F)(F)F)cc2)O1 the results were E-sel inducer inactive and Xi reactivation inactive.
C/C(=N/NS(=O)(=O)c1cccc([N+](=O)[O-])c1)c1ccncc1 was read as E-sel inducer 28.0 and Xi reactivation inactive.
`Cc1noc(C)c1NC(=O)N(C)C[C@H]1OCCCC[C@@H](C)Oc2ccc(NS(=O)(=O)c3cccs3)cc2C(=O)N([C@@H](C)CO)C[C@H]1C` gave E-sel inducer inactive and Xi reactivation inactive.
For COc1ccc(NC(=O)N(C)C[C@@H]2Oc3ccc(NS(=O)(=O)c4c(C)noc4C)cc3CC(=O)N([C@H](C)CO)C[C@H]2C)cc1 the results were Xi reactivation inactive.
Screening COc1ccc2c3c([nH]c2c1)[C@H](CO)N(Cc1ccccc1)CC31CN(C(=O)c2cccnc2)C1 returned E-sel inducer inactive and Xi reactivation inactive.
Screening COc1ccc(NC(=O)CCc2ccccc2)cc1S(=O)(=O)N1CCCCC1 returned Xi reactivation 141.
Screening COc1cccc(S(=O)(=O)N2C[C@@H](O)COC[C@H]3O[C@@H](CC(=O)N4CCCCC4)CC[C@@H]32)c1 returned E-sel inducer inactive and Xi reactivation inactive.
For CN1C(=O)c2cc(NC(=O)c3ccccc3Cl)ccc2OC[C@H]2O[C@@H](CC(=O)O)CC[C@H]21 the results were E-sel inducer inactive and Xi reactivation inactive.
`C[C@@H]1CN([C@@H](C)CO)C(=O)Cc2cc(NC(=O)c3ccncc3)ccc2O[C@H]1CN(C)Cc1ccc(Oc2ccccc2)cc1` gave E-sel inducer 313 and Xi reactivation inactive.
`CCCCn1c(N)c(N(CC(C)C)C(=O)c2ccc(S(=O)(=O)N3CCCCC3)cc2)c(=O)[nH]c1=O` gave E-sel inducer 58 and Xi reactivation inactive.

High-throughput results from PubChem BioAssay.
